A short description of series [1]: Drug level in PBS treated with 3-(3-(((2-Amino-9H-purin-6-yl)oxy)methyl)benzyl)-1-(2-chloroethyl)-1-nitrosourea by HPLC-UV analysis. It counts as physicochemical. Conditions: buffer. A digest of the protocol: (§1)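 Stock dissolved in minimal DMSO, diluted into PBS (pH 7.4) or MEM-EBSS containing 10% FBS plus penicillin/streptomycin to 0.1 mM final. Incubated at 37 °C, with aliquots taken at set times over 8 h and frozen. Medium samples were deproteinized with an equal volume of acetonitrile and centrifuged. Analysis by HPLC-UV on C18, eluting 50% 50 mM ammonium acetate pH 4.5 / 50% methanol at 1.0 mL/min.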

The nature of series [2]: Retention time of the compound in PBS/MEM-EBSS treated with 3-(3-(((2-Amino-9H-purin-6-yl)oxy)methyl)benzyl)-1-(2-chloroethyl)-1-nitrosourea by HPLC-UV analysis. The settings on record: buffer. It is filed as physicochemical. In outline:
as §1

Series [3] is described as follows: Drug level in MEM-EBSS treated with 3-(3-(((2-Amino-9H-purin-6-yl)oxy)methyl)benzyl)-1-(2-chloroethyl)-1-nitrosourea by HPLC-UV analysis. It is filed as physicochemical. A digest of the protocol:
as §1

The nature of series [4]: Cytotoxicity against human SF-767 cells expressing moderate level of AGT assessed as cell survival after 24 hrs by CCK8 assay. Conditions: SF767, 24 h.
Series [5] can be described thus: Induction of dG-dC cross linking in human SF763 cells expressing high level of AGT assessed as level of dG-dC cross link per mg of DNA at 0.4 mM after 12 hrs by HPLC-ESI-MS/MS analysis. It counts as functional. A digest of the protocol: (§2)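 SF763 glioma cells (mer+, 119 fmol AGT/10^6 cells) in MEM-EBSS/10% FBS were grown to about 90% confluence and exposed for 12 h. DNA was isolated by proteinase K/RNase/phenol-chloroform, then digested with four enzymes and spiked with 15N3-dG-dC. Isotope-dilution HPLC-ESI-MS/MS; dG-dC given as fmol per mg DNA, with DNA estimated from dGuo content. Mean ± SD of triplicates.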

The nature of series [6]: Cytotoxicity against human SF763 cells expressing high level of AGT assessed as cell survival after 24 hrs by CCK8 assay. It counts as functional, cell-based. Conditions: SF763, 24 h. A digest of the protocol:
(§3)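 Glioma cells kept in MEM-EBSS with 10% FBS, 37 °C, 5% CO2. Seeded 5000 cells/well, grown 24 h, then 24 h drug exposure over a range of concentrations. Read-out: CCK8 (10%, 3 h), A450. Survival % = (A_drug−A_blank)/(A_control−A_blank)×100. Mean ± SD of at least three independent experiments. DMSO or ethanol vehicle kept below 0.1%.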

The nature of series [7]: Retention time of the compound in PBS/MEM-EBSS by HPLC-UV analysis. The settings on record: buffer. It counts as physicochemical. In outline: as §1
Series [8] relates to Calf thymus DNA. Put plainly: Induction of dG-dC cross linking in calf thymus DNA assessed as level of dG-dC cross link per mg of DNA at 0.1 mM after 12 hrs by HPLC-ESI-MS/MS analysis. Conditions: Bos taurus. It is filed as nucleic-acid assay. In outline:
(§4)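 CT DNA at 1 mg/mL in buffer (10 mM Tris, 50 mM NaCl, 50 mM Na2HPO4, pH 7.4) was given the compound from a DMSO solution and incubated 12 h at 37 °C. DNA was ethanol-precipitated and digested (DNase I, S1 nuclease, alkaline phosphatase, phosphodiesterase I), with 15N3-dG-dC internal standard at 9.6 nM final. Quantitation by isotope-dilution HPLC-ESI-MS/MS in positive SRM mode. Results given as fmol/mg DNA, mean ± SD of triplicates.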

The nature of series [9]: Half life of compound in MEM-EBSS by HPLC-UV analysis in presence of 10% fetal bovine serum. It counts as physicochemical. Conditions: cattle, MEM-EBSS with 10% fetal bovine serum. A digest of the protocol: as §1
For series [10], the system named is Calf thymus DNA. Put plainly: Induction of dG-dC cross linking in calf thymus DNA assessed as level of dG-dC cross link per mg of DNA at 0.2 mM after 12 hrs by HPLC-ESI-MS/MS analysis. It counts as nucleic-acid assay. The settings on record: Bos taurus. A digest of the protocol:
as §4

Series [11] in a line: Cytotoxicity against human SF126 cells expressing low level of AGT assessed as cell survival after 24 hrs by CCK8 assay. It is filed as functional, cell-based. Conditions: SF-126, 24 h. A digest of the protocol: as §3
The subject of series [12] is Calf thymus DNA. The series is described as follows: Induction of dG-dC cross linking in calf thymus DNA after 12 hrs by HPLC-ESI-MS/MS analysis. It is filed as nucleic-acid assay. The settings on record: Bos taurus. In outline: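 Calf thymus DNA at 1 mg/mL in buffer (10 mM Tris, 50 mM NaCl, 50 mM Na2HPO4, pH 7.4) was treated with 0.1, 0.2 or 0.4 mM final for 12 h at 37 °C, then ethanol-precipitated. Digestion with DNase I, S1 nuclease, CIAP and phosphodiesterase I, spiked with 15N3-dG-dC internal standard. Isotope-dilution HPLC-ESI-MS/MS (SRM, positive mode), reported as fmol/mg DNA, mean ± SD of triplicates.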

The nature of series [13]: Induction of dG-dC cross linking in human SF763 cells expressing high level of AGT assessed as level of dG-dC cross link per mg of DNA at 0.1 mM after 12 hrs by HPLC-ESI-MS/MS analysis. It is filed as functional. In outline:
as §2

A short description of series [14]: Half life of compound in PBS by HPLC-UV analysis.
The nature of series [15]: Induction of dG-dC cross linking in human SF763 cells expressing high level of AGT assessed as level of dG-dC cross link per mg of DNA at 0.2 mM after 12 hrs by HPLC-ESI-MS/MS analysis. It counts as functional. In outline:
as §2

A further series deals with SF-126. Put plainly: Potency index, ratio IC50 of ACNU to ratio IC50 of compound for human SF126 cells expressing low level of AGT. It counts as functional.
In series [16] the test system is Calf thymus DNA. The series is described as follows: Induction of dG-dC cross linking in calf thymus DNA assessed as level of dG-dC cross link per mg of DNA at 0.4 mM after 12 hrs by HPLC-ESI-MS/MS analysis. It is filed as nucleic-acid assay. The settings on record: Bos taurus. In outline:
as §4

The nature of series [17]: Cytotoxicity against human SF126 cells expressing low level of AGT assessed as cell death after 24 hrs by CCK8 assay. It counts as functional, SF-126. In outline: as §3
Series [18] in a line: Cytotoxicity against human SF763 cells expressing high level of AGT assessed as cell death after 24 hrs by CCK8 assay. It counts as functional. In outline: as §3
Series [19] in a line: Cytotoxicity against human SF-767 cells expressing high level of AGT assessed as cell death after 24 hrs by CCK8 assay. It counts as functional. A digest of the protocol:
as §3

A short description of series [20]: Half life of compound in serum containing medium. It is filed as ADME. A digest of the protocol: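 Compound at 0.1 mM final (from DMSO stock) in MEM-EBSS with 10% FBS, penicillin/streptomycin, incubated 37 °C up to 8 h. Aliquots precipitated with equal volume acetonitrile, centrifuged, supernatant run on HPLC-UV. C18 column, 50% 50 mM ammonium acetate pH 4.5 / 50% methanol, 1.0 mL/min. Half-life read from degradation curve.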

Series [21] is described as follows: Cytotoxicity against human SF763 cells expressing high level of AGT assessed as cell survival after 24 hrs by CCK8 assay in presence of O6-BG. It is filed as functional, cell-based. The settings on record: SF763, 24 h. In outline:
(§5)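 Cells were seeded at 5000 cells/well and grown 24 h. They were pretreated 2 h with O6-BG at 20 µM final, then switched to fresh medium holding ACNU or BCNU at various concentrations for 24 h. Read-out: CCK8 (10%, 3 h), absorbance 450 nm. Survival expressed relative to untreated cells after blank subtraction. Mean ± SD, ≥3 independent experiments.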

The nature of series [22]: Cytotoxicity against human SF-767 cells expressing moderate level of AGT assessed as cell survival after 24 hrs by CCK8 assay in presence of O6-BG. The settings on record: SF767, 24 h.
A short description of series [23]: Cytotoxicity against human SF126 cells expressing low level of AGT assessed as cell survival after 24 hrs by CCK8 assay in presence of O6-BG. It counts as functional, cell-based. The settings on record: SF-126, 24 h. In outline: as §5

Regarding `Nc1nc(OCc2cccc(CN=C=O)c2)c2nc[nH]c2n1`, the Drug metabolism entry in series [1] and in [3] was “metabolite_detected” throughout. Besides, in series [2], the Retention_time stood at 16.25 min.

In the case of `Nc1nc(OCc2cccc(CNC(=O)N(CCCl)N=O)c2)c2nc[nH]c2n1`, the half-inhibitory concentration (IC50) in series [4] amounted to 25 µM; in series [6] it was 35 µM; in series [11], 50 µM. Moreover, the Activity is 787 fmol in series [5]; 3880 fmol with Calf thymus DNA [8]; 6100 fmol in the series on Calf thymus DNA [10]; “Dose-dependent effect” in the series with Calf thymus DNA [12]; 267 fmol in series [13]; 713 fmol in series [15]. Further, the Activity with Calf thymus DNA [16] is 10300 fmol. Also, in series [7], the Retention_time is 23.93 min. The half-life in series [9] stood at 18 min; in series [14] it was 30 min. Also, in the series with SF-126, the “Ratio IC50” value is on record as greater than 6.

With `NCc1cccc(COc2nc(N)nc3nc[nH]c23)c1`, the Drug metabolism entry in series [1] and in series [3] was “metabolite_detected” throughout. The molecule further registered a Retention_time in series [2] of 13.85 min. Also, the mortality in series [17], in series [18] and in series [19] was less than 3% each time.

Take `O=NN(CCCl)C(=O)NCCCl` [CARMUSTINE]: the 50% inhibitory concentration (IC50) in series [4] came out at 45 µM; in [6], 100 µM; in series [21] it was 55 µM; in series [22] it was 30 µM; in [11], 20 µM; in [23] it was 25 µM. The molecule further registered a half-life in [20] of 15 min. Also, the Activity in [5] is 342 fmol; in the series on Calf thymus DNA [8], 6160 fmol; in the series with Calf thymus DNA [10], 13600 fmol; in series [13] it was 145 fmol; in series [15], 224 fmol; in the series on Calf thymus DNA [16] it was 24300 fmol.

As for `Cc1ncc(CNC(=O)N(CCCl)N=O)c(N)n1` [NIMUSTINE], the IC50 in series [4] was 500 µM; in [6], greater than 1000 µM; in series [21], 1000 µM; in [22], 400 µM; in series [11], 320 µM; in series [23], 310 µM. Further, the Activity in [5] turned out to be 568 fmol; in the series on Calf thymus DNA [8], 8750 fmol; in the series on Calf thymus DNA [10] it was 16800 fmol; in series [13], 172 fmol; in series [15] it was 447 fmol; in the series with Calf thymus DNA [16], 34900 fmol.

For the origin of these results see ChEMBL document CHEMBL3779845, “Synthesis and antitumor activity evaluation of a novel combi-nitrosourea prodrug: Designed to release a DNA cross-linking agent and an inhibitor of O(6)-alkylguanine-DNA alkyltransferase” (Bioorg Med Chem, 2016).
